The source made the active and inactive calls. No cut-off for these calls is given here.
Tests used:
[1] = target: GABA-A receptor; anion channel; assay: Displacement of [3H]muscimol from GABAA receptor in SPRD rat brain synaptic membranes by scintillation counting method; format: cell membranes
In short: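 Rat synaptic membranes were thawed, homogenized in ice-cold 50 mM Tris-HCl pH 7.4, and spun at 48,000g for 10 min at 4 °C, with the wash repeated four times. Incubation was with 5 nM [3H]muscimol (final) and varying test concentrations for 60 min at 0 °C, then GF/C filtration and scintillation counting.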

[2] = target: T1, GABA-A receptor; alpha-1/beta-2/gamma-2 (Homo sapiens, UniProt P14867+P47870+P18507); assay: (§1) Agonist activity at human GABAAalpha1beta2gamma2S receptor expressed in tsA-201cells by FLIPR membrane potential blue assay; details: tsa-201
T1 sequence (P14867 whole entry): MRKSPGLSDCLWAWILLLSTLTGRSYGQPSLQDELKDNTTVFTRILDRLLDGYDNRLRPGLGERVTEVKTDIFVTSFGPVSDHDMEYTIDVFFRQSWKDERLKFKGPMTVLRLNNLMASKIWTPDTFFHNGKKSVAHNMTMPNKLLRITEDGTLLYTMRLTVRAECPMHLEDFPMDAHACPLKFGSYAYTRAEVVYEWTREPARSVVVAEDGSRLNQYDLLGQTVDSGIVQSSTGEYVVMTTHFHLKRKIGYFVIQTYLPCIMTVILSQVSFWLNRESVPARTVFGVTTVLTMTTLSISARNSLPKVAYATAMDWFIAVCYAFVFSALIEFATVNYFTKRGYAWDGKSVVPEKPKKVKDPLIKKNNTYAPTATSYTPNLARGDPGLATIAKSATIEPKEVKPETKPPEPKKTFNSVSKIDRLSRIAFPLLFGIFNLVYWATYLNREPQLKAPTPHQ
T1 sequence (P47870 whole entry): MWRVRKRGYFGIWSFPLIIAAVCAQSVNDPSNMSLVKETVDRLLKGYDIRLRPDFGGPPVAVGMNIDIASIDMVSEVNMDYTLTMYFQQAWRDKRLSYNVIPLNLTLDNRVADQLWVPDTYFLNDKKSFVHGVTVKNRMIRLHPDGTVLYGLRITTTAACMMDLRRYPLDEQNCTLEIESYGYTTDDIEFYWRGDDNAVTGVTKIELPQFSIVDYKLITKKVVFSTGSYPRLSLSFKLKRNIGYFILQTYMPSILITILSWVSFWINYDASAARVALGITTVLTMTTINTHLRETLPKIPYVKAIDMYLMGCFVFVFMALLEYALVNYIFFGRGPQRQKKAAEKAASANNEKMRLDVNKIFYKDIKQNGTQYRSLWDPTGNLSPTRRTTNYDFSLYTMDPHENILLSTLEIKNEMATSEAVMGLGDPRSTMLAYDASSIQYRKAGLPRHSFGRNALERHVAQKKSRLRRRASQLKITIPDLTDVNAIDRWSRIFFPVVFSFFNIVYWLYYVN
T1 sequence (P18507 whole entry): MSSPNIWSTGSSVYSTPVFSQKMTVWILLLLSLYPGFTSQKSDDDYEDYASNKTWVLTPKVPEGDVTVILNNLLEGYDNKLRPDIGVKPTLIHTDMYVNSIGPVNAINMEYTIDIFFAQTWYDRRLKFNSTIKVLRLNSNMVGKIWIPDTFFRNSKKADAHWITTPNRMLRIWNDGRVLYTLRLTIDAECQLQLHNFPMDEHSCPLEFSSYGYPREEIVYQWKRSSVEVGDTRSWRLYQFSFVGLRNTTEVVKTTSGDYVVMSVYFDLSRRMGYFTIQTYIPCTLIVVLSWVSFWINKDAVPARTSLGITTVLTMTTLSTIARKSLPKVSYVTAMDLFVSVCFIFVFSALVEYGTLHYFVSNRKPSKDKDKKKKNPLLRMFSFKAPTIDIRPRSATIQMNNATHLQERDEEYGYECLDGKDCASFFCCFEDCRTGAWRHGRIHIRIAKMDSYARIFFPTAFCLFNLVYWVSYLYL
In short: (§2)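 tsA201 cells (8×10^5 per 6 cm dish) were transfected with α1, α2, α3 or α5 plus β2 and γ2S cDNAs (1:1:3), or with ρ1 alone. Next day cells were replated into poly-D-lysine 96-well plates. After 16–24 h they were washed with Krebs buffer pH 7.4, given membrane-potential dye, held 30 min at 37 °C, and read at 560 nm emission. Concentration-response curves used ΔFU before versus after agonist; duplicates were run ≥3 times.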

[3] = target: GABA-A receptor; alpha-1/beta-2/gamma-2 (Homo sapiens) (UniProt P14867+P47870+P18507); assay: Agonist activity at human GABAAalpha1beta2gamma2S receptor expressed in tsA-201cells at 1 mM by FLIPR membrane potential blue assay; format: cell-based
In short: (§3)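 Transfected tsA201 cells (α1β2γ2S or ρ1) were loaded with membrane-potential dye in Krebs buffer pH 7.4 for 30 min at 37 °C. Compound was applied at a single 1 mM concentration. Response was read as fluorescence change at 560 nm emission before versus after addition, in duplicate on ≥3 occasions.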

[4] = Dissociation constant, pKa of the compound by diode array detector method; format: physicochemical
In short: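 pKa was determined by titration in methanol cosolvent at 23–48%, with three titrations per compound. An in-line diode-array detector recorded UV-Vis spectra, and the titration was mapped against the spectra of the protonated and unprotonated species.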

[5] = target: T2, GABA-A receptor; alpha-1/beta-2/gamma-2 (Homo sapiens, UniProt P14867+P18507+P47870); assay: as §1; details: read-out: EC50; in short: as §2
T2 sequence (P14867 whole entry): T1 sequence (P14867 whole entry)
T2 sequence (P47870 whole entry): T1 sequence (P47870 whole entry)
T2 sequence (P18507 whole entry): T1 sequence (P18507 whole entry)

[6] = target: T3, Gamma-aminobutyric acid receptor subunit rho-1 (Homo sapiens, UniProt P24046); assay: Agonist activity at human GABAA rho1 expressed in tsA-201cells by FLIPR membrane potential blue assay; in short: as §2
[7] = target: T3, Gamma-aminobutyric acid receptor subunit rho-1; assay: Agonist activity at human GABAA rho1 expressed in tsA-201cells by FLIPR membrane potential blue assay relative to GABA
[8] = system: tsA-201; assay: Agonist activity at human GABAAalpha5beta2gamma2S receptor expressed in tsA-201cells by FLIPR membrane potential blue assay relative to GABA
[9] = target: T3, Gamma-aminobutyric acid receptor subunit rho-1; assay: Agonist activity at human GABAA rho1 expressed in tsA-201cells at 1 mM by FLIPR membrane potential blue assay; format: cell-based; in short: as §3
[10] = target: T4, GABA A receptor alpha-2/beta-2/gamma-2 (Homo sapiens, UniProt P18507+P47869+P47870); assay: Agonist activity at human GABAAalpha2beta2gamma2S receptor expressed in tsA-201cells by FLIPR membrane potential blue assay; in short: as §2
T4 sequence (P47870 whole entry): T1 sequence (P47870 whole entry)
T4 sequence (P18507 whole entry): T1 sequence (P18507 whole entry)
T4 sequence (P47869 whole entry): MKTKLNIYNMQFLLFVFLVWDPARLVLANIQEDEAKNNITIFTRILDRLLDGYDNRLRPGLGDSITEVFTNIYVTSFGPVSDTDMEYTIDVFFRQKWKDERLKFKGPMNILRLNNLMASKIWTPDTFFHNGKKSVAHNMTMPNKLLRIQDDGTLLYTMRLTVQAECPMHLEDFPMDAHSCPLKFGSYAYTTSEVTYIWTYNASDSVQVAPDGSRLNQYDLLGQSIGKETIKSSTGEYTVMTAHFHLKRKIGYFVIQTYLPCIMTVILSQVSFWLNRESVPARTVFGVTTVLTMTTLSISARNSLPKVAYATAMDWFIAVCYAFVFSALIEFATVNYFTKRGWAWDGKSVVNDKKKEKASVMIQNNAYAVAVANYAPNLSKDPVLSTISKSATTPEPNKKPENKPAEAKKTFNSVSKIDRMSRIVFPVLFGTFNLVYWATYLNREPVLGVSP

[11] = Agonist activity at human GABAAalpha5beta2gamma2S receptor expressed in tsA-201cells by FLIPR membrane potential blue assay; format: cell membranes
[12] = target: GABA A receptor alpha-2/beta-2/gamma-2 (Homo sapiens) (UniProt P47870+P18507+P47869); assay: Agonist activity at human GABAAalpha2beta2gamma2S receptor expressed in tsA-201cells by FLIPR membrane potential blue assay relative to GABA
[13] = target: T5, GABA A receptor alpha-3/beta-2/gamma-2 (Homo sapiens, UniProt P18507+P34903+P47870); assay: Agonist activity at human GABAAalpha3beta2gamma2S receptor expressed in tsA-201cells by FLIPR membrane potential blue assay; in short: as §2
T5 sequence (P47870 whole entry): T1 sequence (P47870 whole entry)
T5 sequence (P18507 whole entry): T1 sequence (P18507 whole entry)
T5 sequence (P34903 whole entry): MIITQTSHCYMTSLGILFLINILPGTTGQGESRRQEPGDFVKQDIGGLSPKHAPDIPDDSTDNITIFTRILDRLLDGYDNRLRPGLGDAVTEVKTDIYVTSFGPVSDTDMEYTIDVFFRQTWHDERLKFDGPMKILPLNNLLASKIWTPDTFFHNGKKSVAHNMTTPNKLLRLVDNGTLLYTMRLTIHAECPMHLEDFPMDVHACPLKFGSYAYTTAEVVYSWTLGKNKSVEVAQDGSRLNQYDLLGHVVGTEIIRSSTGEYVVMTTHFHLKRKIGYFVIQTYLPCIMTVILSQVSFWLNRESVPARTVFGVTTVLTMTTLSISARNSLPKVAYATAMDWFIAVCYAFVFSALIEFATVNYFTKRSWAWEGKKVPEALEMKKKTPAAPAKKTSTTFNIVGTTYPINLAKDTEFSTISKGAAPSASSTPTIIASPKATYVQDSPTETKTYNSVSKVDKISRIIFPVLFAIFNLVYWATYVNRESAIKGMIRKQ

[14] = target: GABA A receptor alpha-3/beta-2/gamma-2 (Homo sapiens) (UniProt P47870+P18507+P34903); assay: Agonist activity at human GABAAalpha3beta2gamma2S receptor expressed in tsA-201cells by FLIPR membrane potential blue assay relative to GABA

T3 sequence (P24046 whole entry): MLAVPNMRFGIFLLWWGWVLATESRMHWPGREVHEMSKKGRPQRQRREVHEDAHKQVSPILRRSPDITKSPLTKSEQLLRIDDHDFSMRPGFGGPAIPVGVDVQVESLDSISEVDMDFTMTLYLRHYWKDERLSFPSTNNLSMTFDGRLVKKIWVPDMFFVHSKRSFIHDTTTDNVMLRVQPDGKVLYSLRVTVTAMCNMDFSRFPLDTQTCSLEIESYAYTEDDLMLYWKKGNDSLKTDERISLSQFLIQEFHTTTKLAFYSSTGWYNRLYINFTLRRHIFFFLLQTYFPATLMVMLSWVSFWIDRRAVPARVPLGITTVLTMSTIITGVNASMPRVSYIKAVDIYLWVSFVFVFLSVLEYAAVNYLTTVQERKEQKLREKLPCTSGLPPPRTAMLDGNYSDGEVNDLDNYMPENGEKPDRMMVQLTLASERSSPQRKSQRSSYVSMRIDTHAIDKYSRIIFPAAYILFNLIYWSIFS

Nc1ncc(C(=O)O)cc1I
Ki [1]: > 100 µM

NCc1cc(=O)[nH]o1 [MUSCIMOL]
Ki [1]: 0.006 µM

CNc1ccc(C(=O)O)cn1
Ki [1]: > 100 µM

O=C(O)C1CN=CNC1 (stereo not given)
EC50 [2]: Active | Rmax [3]: 25% | Ki [1]: 5.3 µM | pKi [1]: 5.29 | pKa [4]: 12.2

Nc1cccc(CC(=O)O)n1
Ki [1]: > 100 µM

Nc1cccc(C(=O)O)n1
Ki [1]: > 100 µM

CCCCc1nc(N)ccc1C(=O)O
EC50 [5]: > 1000 µM | pEC50 [2]: < 3 | Ki [1]: 7.1 µM | EC50 ([6]; read-out: EC50): > 1000 µM | pEC50 ([6]; tsa-201): < 3

O=C(O)C1CCNCC1 [ISONIPECOTIC ACID]
Rmax [7]: inactive | Rmax [8]: 115% | EC50 [2]: Active | Activity [9]: Active | EC50 [10]: 24 µM | EC50 [11]: 2.8 µM | pEC50 [11]: 5.54 | Rmax [3]: 66% | Rmax [12]: 85% | EC50 [13]: 17 µM | Ki [1]: 0.51 µM | EC50 ([6]; tsa-201): Active | Rmax [14]: 85%

Nc1ncccc1C(=O)O
Ki [1]: > 100 µM

NC1=NCC(C(=O)O)CN1 (stereo not given)
Rmax [7]: 55% | Rmax [8]: 113% | EC50 [5]: 14 µM | EC50 [10]: 9.4 µM | EC50 [11]: 2.1 µM | pEC50 [11]: 5.68 | Rmax [12]: 91% | EC50 [13]: 19 µM | Ki [1]: 0.54 µM | EC50 ([6]; read-out: EC50): 8.1 µM | EC50 ([6]; read-out: pEC50 (converted)): 1.58 µM | pKa [4]: 12.7 | Rmax [14]: 85%

CCc1cc(N)ncc1C(=O)O
EC50 [5]: > 1000 µM | pEC50 [2]: < 3 | Ki [1]: 9.3 µM | EC50 ([6]; read-out: EC50): > 1000 µM | pEC50 ([6]; tsa-201): < 3

Nc1ncccc1CC(=O)O
Ki [1]: > 100 µM

NCc1cc(O)no1 [MUSCIMOL]
Rmax [7]: 98% | Rmax [8]: 114% | EC50 [11]: 0.054 µM | pEC50 [11]: 7.27 | Rmax [12]: 99% | Rmax [14]: 97%

Nc1cc(-c2ccccc2)c(C(=O)O)cn1
Ki [1]: > 100 µM

CCc1nc(N)ccc1C(=O)O
EC50 [5]: > 1000 µM | pEC50 [2]: < 3 | Ki [1]: 2.1 µM | EC50 ([6]; read-out: EC50): > 1000 µM | pEC50 ([6]; tsa-201): < 3

— ChEMBL document CHEMBL3351648, “Synthesis and pharmacological evaluation of 6-aminonicotinic acid analogues as novel GABA(A) receptor agonists” (Eur J Med Chem, 2014)
